Bioassay records deposited in PubChem BioAssay by The Scripps Research Institute Molecular Screening Center.
In the library only some 1.8% were active in any assay of this set; here they are far more common.
NPY Y1 blocker: blocks the human neuropeptide Y Y1 receptor; HEK293-CNG Y1 cells, membrane potential fluorescence; NPY at EC95, then isoproterenol; AID 1040; P25929; inhibition, % at 3.6 µM; hit rate 1% among 200,000;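 active = inhibition above the campaign mean inhibition of all tested compounds plus 3 SD, cut at about 20% in these data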;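 note: 0% = DMSO wells given NPY plus isoproterenol and 100% = isoproterenol alone without NPY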
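Test system: HEK293 cells co-expressing NPY Y1 receptor and cyclic-nucleotide gated channel; Also added: NPY (25 nM), isoproterenol (1 µM), Ro 20-1724 (25 µM); Compound dosing: one concentration, 3.6 µM, in 0.4% DMSO; Timing: dye 3 h, compound 60 min room temperature, stimulation 45 min; Technique: Membrane-potential fluorescent dye readout.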
NPY-Y2 PAM-ag: potentiators or agonists of human neuropeptide Y receptor Y2. cells expressing NPY-Y2, potentiator/agonist read-out. AID 1359. P49146. activation, % at 3.6 µM. hit rate 0.45% among 220,000; in the data active = activation above about 27%;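 note: cells stimulated with NPY near EC25 plus isoproterenol at EC100; 0% = vehicle plus submaximal agonist and 100% = vehicle plus saturating agonist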
Target sequence (P49146 whole entry, looked up): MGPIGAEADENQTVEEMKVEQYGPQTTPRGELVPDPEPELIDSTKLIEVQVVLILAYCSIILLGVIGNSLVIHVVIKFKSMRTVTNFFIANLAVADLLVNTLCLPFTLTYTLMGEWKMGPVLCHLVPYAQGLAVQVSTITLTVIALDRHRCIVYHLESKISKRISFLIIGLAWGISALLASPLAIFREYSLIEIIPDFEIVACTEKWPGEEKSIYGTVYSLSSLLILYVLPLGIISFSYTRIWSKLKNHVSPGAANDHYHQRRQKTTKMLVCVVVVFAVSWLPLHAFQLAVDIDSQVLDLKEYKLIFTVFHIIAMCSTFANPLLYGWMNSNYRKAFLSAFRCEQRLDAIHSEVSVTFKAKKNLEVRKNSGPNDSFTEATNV
NPY-Y2 antag: NPY-Y2 (human) receptor antagonism. P49146. NPY-Y2 expressing cells, antagonist mode. inhibition, % at 2.7 µM. hit rate 0.99% among 140,000. AID 793; in the data active = inhibition above about 17%;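 note: 0% = vehicle with agonist challenge and 100% = reference antagonist with challenge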
NPY1 pot ag: potentiators or agonists of human neuropeptide Y receptor Y1; P25929; activation, % at 3.6 µM; hit rate 0.37% among 220,000; NPY-Y1 expressing cells, potentiator/agonist activation; in the data active = activation above about 33%, passing the limit was not always enough;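 note: cells stimulated with NPY at EC10 then isoproterenol at EC100; 0% = low agonist plus stimulus and 100% = saturating agonist plus stimulus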
NPY-Y2 pot conf: human NPY-Y2 potentiation or agonism, confirmation. shares compounds with NPY-Y2 PAM-ag. cell-based NPY-Y2 potentiator/agonist assay. activation, % at 3.6 µM. hit rate 20% among 450. AID 1539; in the data active = activation above about 33%
NPY-Y1 potentiator: potentiates or activates NPY-Y1, counter-screen for NPY-Y2 hits | shares compounds with NPY-Y2 PAM-ag | Y1 HEK293-CNG cells, membrane potential fluorescence | activation, % at 3.6 µM | hit rate 20% among 450; in the data active = activation above about 45%;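 note: cells stimulated with submaximal NPY then isoproterenol with phosphodiesterase inhibitor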
NPY-Y1 ag 2: human NPY-Y1 agonism as NPY-Y2 potentiator counter-screen. shares compounds with NPY-Y2 PAM-ag. HEK293 Y1-CNGC, membrane potential fluorescence. hit rate 37% among 450. AID 1702. activation, % at 3.6 µM;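 active = activation above the mean of DMSO-only control wells plus 3 SD, cut at about 18% in these data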;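 note: cells stimulated with 1 µM isoproterenol plus the PDE inhibitor Ro 20-1724; 0% = isoproterenol with DMSO and no NPY and 100% = 40 nM NPY; Y1 agonists lower the membrane potential dye signal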
CNGC inh: cyclic nucleotide gated channel inhibition as counter-screen. shares compounds with NPY-Y2 PAM-ag. HEK293-CNG parental, isoproterenol cAMP, membrane potential fluorescence. inhibition, % at 3.6 µM. hit rate 32% among 450. AID 1703;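 active = inhibition above the control-well mean plus 3 SD of those wells, cut at about 22% in these data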;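 note: 0% = DMSO with isoproterenol and 100% = DMSO without isoproterenol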
NPY-Y2 ag 2: counter-screen for NPY-Y2 potentiators: agonists of human NPY-Y2; shares compounds with NPY-Y2 PAM-ag; HEK293 Y2/CNGC cells, membrane potential fluorescence, agonist mode; activation, % at 3.6 µM; hit rate 56% among 450;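 active = activation above the mean of solvent-only control wells plus 3 SD, cut at about 10% in these data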;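 note: cells stimulated by isoproterenol with no NPY added so direct agonism is tested; 0% = DMSO with isoproterenol alone and 100% = NPY at EC100 plus isoproterenol; agonism lowers probe fluorescence through less cAMP and CNG channel opening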
Active calls of the source: *; · = no result given.

SMILES | NPY Y1 blocker | NPY-Y2 PAM-ag | NPY-Y2 antag | NPY1 pot ag | NPY-Y2 pot conf | NPY-Y1 potentiator | NPY-Y1 ag 2 | CNGC inh | NPY-Y2 ag 2
O=C(N/N=C/c1ccc(Cl)c([N+](=O)[O-])c1)c1cc(-c2ccc3c4c(cccc24)CC3)n[nH]1 | · | 45* | · | 36 | 15 | 25 | 18* | 12 | 23*
COc1ccccc1N1CCN(C(c2ccc(C)cc2)c2nnnn2C(C)C)CC1 (stereo not given) | 14 | -13 | 15 | 5 | · | · | · | · | ·
CC1=C(C(=O)OCC(Br)(Br)Br)C(c2ccc(Br)cc2)NC(=O)N1CCCC(=O)O (stereo not given) | -1 | 12 | -3 | -34 | · | · | · | · | ·
COC(=O)/C(=C/c1cn(C(C)=O)c2ccccc12)[N+](=O)[O-] | · | 61* | · | 35 | 18 | 32 | 25* | 20 | 18*
Cc1ccc(C(=O)n2nc(-n3cccc3)c3c(C)cc(C)nc32)cc1 | -5 | 57* | · | 29 | 17 | 29 | 24* | 3 | 18*
C=CCN1C2CCCC1CC(NC(=O)Nc1cc(C)cc(C)c1)C2 (stereo not given) | 0 | -19 | · | 0 | · | · | · | · | ·
Nc1nc(Nc2ccccc2F)nc(N2CCOCC2)c1[N+](=O)[O-] | · | -17 | · | -6 | · | · | · | · | ·
COc1cccc(C2=NOC(C(=O)NC3CCCCC3)C2)c1 (stereo not given) | 4 | -23 | 2 | -28 | · | · | · | · | ·
CSCC[C@H](NC(=O)c1ccc(Cl)c([N+](=O)[O-])c1)c1nc2ccccc2[nH]1 | -4 | 9 | -3 | 38 | · | · | · | · | ·
CNC(=O)CCc1[nH]c2ccccc2c1Sc1ccccc1 | 2 | 26* | -1 | 6 | 12 | 21 | 14 | 14 | 23*
CC(=O)C1=C(C)N(CC2CC2)C(=O)N[C@H]1c1ccc(Br)cc1 | -3 | -2 | 1 | -13 | · | · | · | · | ·
Nc1[nH]nc2c1NN(c1ccc(Cl)cc1Cl)N2 | -4 | 32* | -6 | 37 | 27 | 29 | 17 | 24* | 21*
O=C(Nc1cccc(S(=O)(=O)Nc2ccc(Cl)cc2)c1)c1ccc(Cl)nc1 | 6 | 46* | -2 | 1 | 11 | -16 | -21 | 1 | 3
CC(=O)O/N=C/c1c(C)c(C=O)n2ccccc12 | -8 | 1 | · | 2 | · | · | · | · | ·
N#C/C(=N/Nc1ccc([N+](=O)[O-])cc1)C(=N)N1CCCCC1 | -9 | 35* | · | 28 | 32 | 45* | 43* | 28* | 30*
CN1CCN(S(=O)(=O)c2ccc(Oc3ccc(F)c(Cl)c3)nc2)CC1 | 4 | 96* | · | 26 | -1 | -7 | -1 | -2 | -9
Cc1nn(C)c(C)c1CNC(=O)c1nn2c(c1Cl)NC(c1cccs1)CC2C(F)(F)F (stereo not given) | -7 | 29* | 16 | 1 | 6 | 0 | 11 | 2 | -3
CCN(CC)c1ccc(NC(=O)/C=C\c2ccccc2Cl)cc1 | -6 | 31* | -1 | 41 | 17 | 26 | 25* | 27* | 27*
CS(=O)(=O)N(CC(=O)NCc1ccccc1)C1CCCCC1 | -3 | -5 | -1 | 7 | · | · | · | · | ·
CCC(CC)COC(=O)C(C#N)c1nc2ccccc2nc1N1CCN(CC)CC1 (stereo not given) | -2 | 31* | 8 | 26 | 52* | 57* | 33* | 46* | 64*
O=[N+]([O-])c1ccc(OCC(O)CN2CCN(c3ccccc3F)CC2)cc1 (stereo not given) | 6 | 4 | 5 | -14 | · | · | · | · | ·
COc1ccc2c(c1)-c1c(ssc1=S)C(C)(C)N2C(=O)CSC1=NCCS1 | -9 | 43* | -8 | 51 | 26 | 28 | 23* | 23* | 20*
CCN(CC)CC(O)Cn1c2ccccc2c2ccccc21 (stereo not given) | -4 | 38* | 5 | 43 | 38* | 32 | 29* | -2 | 41*
OCCN(CCO)c1ccc(C(c2ccccc2Cl)c2ccc(N(CCO)CCO)cc2Cl)c(Cl)c1 | -9 | 34* | -3 | 39 | 35* | 47* | 31* | 37* | 39*
CCOC(=O)CSc1nnc(Cn2nnc3ccccc32)n1-c1ccc(F)cc1 | · | 11 | · | 0 | · | · | · | · | ·
Cc1ccc(C(=O)Nc2nc3ccccc3n2CCN2CCCC2)cc1 | 9 | 44* | 4 | 14 | 50* | 50* | 19* | 39* | 47*
CC(=O)Nc1ccc(-c2cc3ccccc3o2)cc1 | 2 | 29* | 1 | -6 | 17 | 17 | 13 | 12 | 13*
O=C(N/N=C/c1cccc2cccnc12)c1ccccc1O | · | 38* | · | 36 | 22 | 26 | 15 | 6 | 12*
NS(=O)(=O)c1ccc(N/N=C2/CCCCC2C2CCCCC2)c([N+](=O)[O-])c1 (stereo not given) | 2 | 39* | -4 | 42 | 57* | 61* | 60* | 41* | 67*
Brc1ccc(-c2csc(Nc3nc(-c4ccc(Br)cc4)cs3)n2)cc1 | · | -12 | · | -11 | · | · | · | · | ·
